# From PubChem
# Wee1 degr inh = blocks degradation of human Wee1 kinase | P30291 | HeLa Luc-Wee1K328M stability, luciferase luminescence; 100% = proteasome inhibitor MG132 effect | reporter increase, % at 5 µM | 1.2% of 220,000 active | AID 1321;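 active means activation above the mean of all tested compounds plus 3 SD, set per screening run, cut at about 8.8% in these data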;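 further: cells exposed to compound for 20 h before luminescence read; 0% = DMSO alone and 100% = MG132 at 30 µM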
# FXIa inh 1536 = inhibitors of human coagulation factor XIa; purified FXIa, Boc-Glu-Ala-Arg-AMC fluorogenic substrate; inhibition, % at 5 µM; 0.14% of 220,000 active; AID 798;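 active means inhibition of at least 40%; inactive means inhibition below 40%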;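 further: fluorescence of freed AMC excited at 355 nm; 0% = enzyme without compound and 100% = no enzyme blank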
# FXIIa inh = factor XIIa (human) inhibition; 0.3% of 220,000 active; AID 800; inhibition, % at 5 µM; P00748; purified FXIIa, Boc-QGR-AMC fluorogenic substrate, 2 h; in the data active means inhibition above about 40%;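 further: 0% = enzyme with no compound and 100% = blank without enzyme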
# Target sequence (P00748 20-372 limits assumed): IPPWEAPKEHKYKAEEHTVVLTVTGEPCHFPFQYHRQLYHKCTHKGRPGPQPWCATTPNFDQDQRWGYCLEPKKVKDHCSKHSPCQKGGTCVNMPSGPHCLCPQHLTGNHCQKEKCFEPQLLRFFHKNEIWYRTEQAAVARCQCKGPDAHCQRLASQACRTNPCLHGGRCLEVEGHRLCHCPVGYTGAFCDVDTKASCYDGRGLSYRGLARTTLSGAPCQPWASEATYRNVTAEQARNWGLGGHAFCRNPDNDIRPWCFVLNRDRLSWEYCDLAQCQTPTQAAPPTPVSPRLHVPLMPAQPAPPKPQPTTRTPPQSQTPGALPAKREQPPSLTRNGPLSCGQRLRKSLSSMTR
# Target sequence (P00748 373-615 limits assumed): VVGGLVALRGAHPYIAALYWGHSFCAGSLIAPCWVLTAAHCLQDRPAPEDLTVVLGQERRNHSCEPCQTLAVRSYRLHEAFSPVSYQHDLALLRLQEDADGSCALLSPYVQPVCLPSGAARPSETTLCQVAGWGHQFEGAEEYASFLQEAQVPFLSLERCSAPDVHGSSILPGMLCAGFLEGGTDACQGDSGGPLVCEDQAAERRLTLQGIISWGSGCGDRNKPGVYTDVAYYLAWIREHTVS
# hK5 inh = inhibitors of human kallikrein 5; recombinant hK5, fluorogenic AMC substrate cleavage; inhibition, % at 5 µM; 0.59% of 210,000 active; AID 873;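 active means inhibition of 40% or more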;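 further: 0% = enzyme controls without compound and 100% = no-enzyme blanks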
# thrombin 1536 = inhibitors of human thrombin; alpha-thrombin, Boc-VPR-AMC fluorogenic substrate cleavage; AID 1046; inhibition, % at 5 µM; 0.26% of 220,000 active;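 active means inhibition at or above 40%; inactive means inhibition below 40%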;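 further: 0% = enzyme with no compound and 100% = wells without enzyme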
#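 Test system: human alpha-thrombin; medium: pH 7.5 Tris-saline with Tween 20; times: reaction at room temperature; signal: AMC fluorescence at 355 nm excitation and 460 nm emission; also added: Boc-VPR-AMC substrate, 15 µM final; dosing: one concentration per compound, 5 µM, with 0.2% DMSO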
# * = called active by the depositor; nt = not tested or not shown. Hits are enriched below; roughly 2.2% of the tested compounds scored in any of these assays.
SMILES,Wee1 degr inh,FXIa inh 1536,FXIIa inh,hK5 inh,thrombin 1536
O=C(c1cccs1)n1nc(-c2ccccc2)nc1NCc1ccc(F)cc1,1,6,12,3,3
COc1ccc(-c2nn(-c3ccccc3)cc2C2CC(c3cccs3)=NN2C(=O)CCC(=O)O)cc1 (stereo not given),-2,2,10,3,0
O=C(NCCC(c1ccccc1)c1ccccc1)c1cnc2sccn2c1=O,11*,18,9,8,nt
CC(Sc1nnnn1-c1ccc(Cl)cc1)C(=O)NCC(=O)Nc1ccc(F)c(F)c1F (stereo not given),1,16,29,3,7
O=C(NC(=S)N1CCN(C/C=C/c2ccccc2)CC1)c1ccco1,9.6*,2,7,-1,-3
CCNc1nc(NC(C)C)nc(OCCNS(=O)(=O)c2cc(C)ccc2C)n1,1,9,14,-4,-1
CCOC(=O)c1c(C)n(C)c2ccc(OC)c(NC(=O)CCN3CCC(Cc4ccccc4)CC3)c12,5,52*,27,23,9
O=C(N1CCCC1)C12CC3CC(CC(C3)C1)C2,-1,4,11,-8,-3
O=C(CSc1ccccn1)N/N=C/C=C/c1ccccc1,0,-3,8,-5,-6
CCCN1CCC(N2CCCC(C(=O)O)C2)CC1 (stereo not given),5,33,27,27,45*
O=C(COc1ccc([N+](=O)[O-])cc1)NCc1cccnc1,9.2*,7,12,-1,4
FC(F)(F)c1cccc(Cn2nnnc2-c2cc(Cl)cc(Cl)c2)c1,-3,-3,12,-7,-5
Cc1ccc(N=C2SC(C(=O)Nc3ccc(OC(F)(F)F)cc3)C(N)=C2C(=O)Nc2c(C)cc(C)cc2C)cc1 (stereo not given),11*,1,5,-3,-7
CCOc1ncccc1C(=O)Nc1nc(SC)ns1,0,-4,2,-2,-3
Cc1ccc(C)c(NC2=C(Cl)C(=O)OC2OC(C)C)c1 (stereo not given),0,-4,5,-2,-5
O=Cc1c(C(=O)O)n(CC(=O)O)c2ccccc12,-2,3,-1,16,-3
CC(C(=O)O)N1C(=O)/C(=C/C=C/c2ccco2)SC1=S (stereo not given),-1,0,-5,59*,15
CC(NC(=O)CN(C1CCCCC1)S(C)(=O)=O)c1ccccc1 (stereo not given),4,18,18,36,61*
CCOC(=O)c1cn(Cc2cccc(Cl)c2)c2cc(C)nn2c1=O,0,-4,2,-3,-5
Oc1cccc(-c2nc3ccc4ccccc4c3c3c2CCC3)c1,9.1*,-2,9,-13,-4
Cc1ccc(Cn2c(O)c(N=NC(=S)Nc3ccccc3F)c3cc(S(=O)(=O)N4CCOCC4)ccc32)cc1,2,50*,37,95*,2
CCOC(=O)CSC1=C(C#N)C(c2ccc(Cl)cc2)CC(=O)N1 (stereo not given),-1,6,34,45*,14
Cc1ccc(S(=O)(=O)N2CCN(c3ccccc3)CC2)cc1C(N)=O,4,-3,5,-5,2
C=CCOc1ccc(/C(O)=C2\C(=O)C(=O)N(CCCOC)C2c2ccc(O)c(OC)c2)cc1 (stereo not given),-2,5,1,-1,-5
Cc1[nH][nH]c(=O)c1C(c1cc([N+](=O)[O-])ccc1O)c1c(C)[nH][nH]c1=O,-1,13,8,57*,23
SMILES,Wee1 degr inh,FXIa inh 1536,FXIIa inh,hK5 inh,thrombin 1536
O=C1OCC2OC(O)C(O)C(O)C2OC(=O)c2cc(O)c(O)c(O)c2-c2c(O)c(O)c3oc(=O)c4c(c(O)c(O)c5oc(=O)c2c3c54)-c2c1cc(O)c(O)c2O (stereo not given),nt,59*,-3,23,-4
CC(C)(C)C(=O)NC(=S)Nc1ccccc1C(N)=O,11*,0,8,-19,-6
CCOC(=O)CSC1=C(C#N)C(c2ccc3c(c2)OCO3)CC(=O)N1 (stereo not given),1,-1,7,-5,-2
CCc1ccccc1NC(=S)N=Nc1c(O)n(C)c2ccc(S(=O)(=O)N3CCOCC3)cc12,2,9,14,-24,12
CCNc1nc(NCC)nc(OCCNS(=O)(=O)c2cc(C)ccc2C)n1,-1,20,0,53*,34
COc1ccccc1OCC(=O)Nc1sc2c(c1C(=O)NCC1CCCO1)CCC2 (stereo not given),-1,3,7,-27,5
O=C(c1nc2ccccc2s1)N1CCN(c2ccccn2)CC1,0,-14,0,-18,45*
CCOC(=O)CNC(=S)N(CCCN1CCCCCC1)Cc1cccs1,0,0,12,14,-4
COc1cc(S(=O)(=O)N2CCN(C(=O)c3ccccc3F)CC2)c(OC)cc1NC(C)=O,-1,16,16,47*,10
CC(C)CNC(=O)CN(C1CCCCC1)S(C)(=O)=O,0,3,10,52*,24
Nc1[nH]c(N=NC(=O)c2ccccc2)c2ccccc12,10*,11,14,-13,-3
CCC(=O)n1nc(-c2ccc(OC)cc2)nc1SC,2,6,11,-7,28
O=C(CSc1ncccn1)N/N=C/c1cccc(OC2CSC2)c1,-1,68*,17,16,8
COC(=O)[C@H](C)NC(=O)NCc1ccccc1,3,-8,-1,-5,-7
CCCCCOC(=O)Nc1nnc(CCCCC)s1,2,4,47*,-21,-8
CC(C)C(=O)Nc1ccc(C(=O)NNC(=S)NC(=O)c2ccco2)cc1,0,2,14,-28,2
Cc1ccc(S(=O)(=O)Nc2ccc(O)c(Sc3ncn[nH]3)c2)cc1,-2,7,12,0,nt
CC(=O)c1c(C(C)=O)c(C)n(-c2cccc([N+](=O)[O-])c2)c1C,2,5,9,-21,-9
CN(C)CCC(c1ccccc1)c1ccccn1 (stereo not given),16*,6,15,-6,-3
COc1cccc(CN2CCN(c3nc4nonc4nc3N3CCCCC3)CC2=O)c1,4,4,9,7,-1
O=C1C=C(Nc2ccc(Cl)cc2Cl)CC(c2ccco2)C1 (stereo not given),9.7*,-3,10,8,-1
Cc1nnc2c(-c3ccccc3)nc3ccccc3n12,2,3,13,-11,45*
CC1=Nc2cccc([N+](=O)[O-])c2NC(=O)C1,15*,-1,11,-6,2
C=CCOc1ccc(/C(O)=C2\C(=O)C(=O)N(CCCOC)C2c2ccncc2)cc1 (stereo not given),2,13,22,31,41*
CC(CCCC(C)(C)O)NC(=O)c1cc(COc2ccc3ncccc3c2)on1 (stereo not given),-2,7,5,-2,-2
CCCC(=O)n1nc(-c2ccc(Cl)cc2)nc1SC,-1,0,14,-4,52*
O=C1NCCN1C(=O)C12CC3CC(CC(C3)C1)C2,9.1*,0,10,-5,-3
